From ChEMBL document CHEMBL1121495, “Anticandidal activity of pyrimidine-peptide conjugates” (J Med Chem, 1980)

Tested on: Candida albicans
Assay: Compound was evaluated for inhibition of transport of trimethionine in Candida albicans WD 18-4
Assay type: functional
Parameters: concentration or dose not given beside the values
Procedure, shortened: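 Initial uptake rate of radiolabeled (Met)3 into C. albicans WD 18-4 cells grown 6-8 h at 37 °C with aeration. Washed cells (1.4 mg dry wt/mL) preincubated 10 min at 37 °C, mixed with reaction mix of 2% glucose, citrate-phosphate buffer pH 3.5 (0.012 M) and (Met)3 6.06 x 10^-5 M. Samples filtered at intervals, washed, scintillation counted. Competitor included at 10-fold molar excess over (Met)3.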

SMILES	Inhibition
COC(=O)[C@H](CCSC)NC(=O)[C@H](CCSC)NC(=O)c1cc(O)nc(O)n1	0%
O=C(O)CNC(=O)CNC(=O)c1cc(O)nc(O)n1	0%
CC(C)C[C@H](NC(=O)c1nc(O)nc(O)c1F)C(=O)O	0%
CC(C)CC(NC(=O)C(CC(C)C)NC(=O)c1cc(O)nc(O)n1)C(=O)O (stereo not given)	67%
CC(C)C[C@H](NC(=O)[C@H](CC(C)C)NC(=O)c1nc(O)nc(O)c1F)C(=O)O	40%
